These results are taken from ChEMBL document CHEMBL1153529, “Synthesis of fluorinated brassinosteroids based on alkene cross-metathesis and preliminary biological assessment” (J Med Chem, 2009).

The subject of one series is BJ. In words: Cytotoxicity against human BJ cells after 72 hrs by calcein-AM assay. It counts as cell-based. Put shortly:
(§1)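 Human normal fibroblast BJ, T-lymphoblastic leukemia CEM and breast carcinoma MCF-7 cells exposed for 72 h to six serial 4-fold dilutions of compound. Surviving cell proportion read by calcein-AM assay and IC50 calculated. Mean ± SD of three independent experiments, each in triplicate. 28-Homocastasterone served as positive control.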

For series [1], the species on record is Rattus norvegicus. Nature of the series: Displacement of [35S]tert-butylbicyclo[ 2.2.2]phosphorothionate from GABAA receptor in Wistar rat brain membrane at 100 nM relative to control. It counts as cell membranes. A digest of the protocol:
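Membranes from male Wistar rat brain incubated 1 h at 37 °C with 2 nM [35S]TBPS and test compound at 100 nM. Binding expressed as % of buffer-only control samples. Mean ± SD of triplicates or quadruplicates. Kruskal-Wallis global test, then Mann-Whitney-Wilcoxon against control.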

Series [2] is described as follows: Inhibition of [35S]tert-butylbicyclo[ 2.2.2]phosphorothionate binding to GABAA receptor in Wistar rat brain membrane. It counts as cell membranes. A digest of the protocol: (§2)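 Male Wistar rat brain membranes incubated 1 h at 37 °C with 2 nM [35S]TBPS and compound at 1 nM to 10 μM, in duplicates. IC50 estimated as the steroid concentration giving half-maximal inhibition of binding. Imax is the maximal suppression of binding.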

The next series has as its system MCF7. Nature of the series: Cytotoxicity against human MCF7 cells after 72 hrs by calcein-AM assay. It counts as functional, cell-based. Conditions: MCF7, 72 h. Put shortly:
as §1

The species entered for series [3] is Rattus norvegicus. Nature of the series: Inhibition of [35S]tert-butylbicyclo[ 2.2.2]phosphorothionate binding to GABAA receptor in Wistar rat brain membrane relative to control. Type of series: cell membranes. Put shortly: as §2
A further series deals with CCRF-CEM. In words: Cytotoxicity against human CEM cells after 72 hrs by calcein-AM assay. It counts as functional, cell-based. Put shortly: as §1
The test system of series [4] is Phaseolus vulgaris. Nature of the series: Brassinolide type activity in Phaseolus Vulgaris L., cv. Pinto assessed as difference of prolongation of second internode at 0.1 umol/L by second-internode bioassay relative to control. Type of series: functional. A digest of the protocol:
(§3)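 Bean second-internode bioassay. Compound applied in lanolin; second-internode length measured 5 days after application. Activity taken as the difference in internode prolongation (mm) between treated and control plants. Reported concentrations were 10^-10, 10^-7 and 10^-12 mol/L. Mean ± SD.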

Series [5] deals with Phaseolus vulgaris. Nature of the series: Brassinolide type activity in Phaseolus Vulgaris L., cv. Pinto assessed as difference of prolongation of second internode at 1 pmol/L by second-internode bioassay relative to control. Type of series: functional. A digest of the protocol:
as §3

Structures are written as SMILES. Activity calls are given as the source filed them. The rule behind the calls is not given here.

The term IC50 denotes the concentration that gives 50% inhibition. For the compound `C[C@H]([C@@H](O)[C@H](O)CC(F)(F)C(F)(F)C(F)(F)C(F)(F)C(F)(F)C(F)(F)F)[C@H]1CC[C@H]2[C@@H]3COC(=O)[C@H]4C[C@H](O)[C@H](O)C[C@]4(C)[C@H]3CC[C@]12C`, the Activity entry in the series on BJ was “Non-toxic”; in the series filed under Rattus norvegicus [1] it was 47.2%. Besides, the IC50 in series [2] is 0.9 µM; in the series with MCF7, > 50 µM; with CCRF-CEM it was > 50 µM. The Imax in the series filed under Rattus norvegicus [3] was 57.9%.
`C[C@H]([C@@H](O)[C@H](O)CC(F)(F)C(F)(F)C(F)(F)F)[C@H]1CC[C@H]2[C@@H]3COC(=O)[C@H]4C[C@H](O)[C@H](O)C[C@]4(C)[C@H]3CC[C@]12C`: the values for the Activity entry in the series with BJ and in the series filed under Rattus norvegicus [1] were “Non-toxic” and 95.1%, respectively. Besides, the outcome in the series with Phaseolus vulgaris [4] was Active. Moreover, the IC50 in the series on MCF7 and with CCRF-CEM was > 50 µM in each case.
Regarding `CC(C(O)C(O)CC(F)(F)C(F)(F)C(F)(F)F)C1CCC2C3CC(=O)C4CC(O)C(O)CC4(C)C3CCC12C` (centres undefined), the Activity entry with BJ was “Non-toxic”. In addition, the results for the IC50 with MCF7 and in the series on CCRF-CEM were 48.2 µM and 35.3 µM, respectively.
In the case of `C[C@H]([C@@H](O)[C@H](O)CC(F)(C(F)(F)F)C(F)(F)F)[C@H]1CC[C@H]2[C@@H]3CC(=O)C4C[C@H](O)[C@H](O)C[C@]4(C)[C@H]3CC[C@]12C` (some centres undefined), in the series on BJ, the Activity entry is “Non-toxic”. Also, the IC50 with MCF7 and in the series on CCRF-CEM was > 50 µM throughout.
In the case of `CC(=O)[C@H]1CC[C@H]2[C@@H]3CC[C@H]4C[C@H](O)CC[C@]4(C)[C@H]3CC[C@]12C` [BREXANOLONE], the Activity in the series listed under Rattus norvegicus [1] worked out at 56.2%. In series [2], this compound registered an IC50 of 0.08 µM. The same compound returned an Imax in the series listed under Rattus norvegicus [3] of 79%.
On to `CC[C@@H](C(C)C)[C@@H](O)[C@H](O)[C@@H](C)[C@H]1CC[C@H]2[C@@H]3CC(=O)[C@H]4C[C@H](O)[C@H](O)C[C@]4(C)[C@H]3CC[C@]12C`, for which, in the series on BJ, the Activity entry is on record as “Non-toxic”. The IC50 with MCF7 is > 50 µM; in the series on CCRF-CEM, 13 µM.
As to `CC(C(O)C(O)CC(F)(F)C(F)(F)C(F)(F)C(F)(F)C(F)(F)C(F)(F)F)C1CCC2C3CC(=O)C4CC(O)C(O)CC4(C)C3CCC12C` (centres undefined), in the series with BJ, the Activity result was “Non-toxic”. Further, the IC50 in the series with MCF7 and in the series on CCRF-CEM was > 50 µM each time.
With `C[C@H]([C@@H](O)[C@H](O)CC(F)(C(F)(F)F)C(F)(F)F)[C@H]1CC[C@H]2[C@@H]3COC(=O)[C@H]4C[C@H](O)[C@H](O)C[C@]4(C)[C@H]3CC[C@]12C`, the Activity result in the series with BJ is “Non-toxic”; in the series listed under Rattus norvegicus [1], 56.6%; in the series on Phaseolus vulgaris [5], 10.7 mm; in the series with Phaseolus vulgaris [4], 15.9 mm. For the same compound, the IC50 in series [2] is 0.1 µM; in the series on MCF7, > 50 µM; with CCRF-CEM, > 50 µM. This compound came in with an Imax in the series listed under Rattus norvegicus [3] of 59.4%.
